Screening data as filed in PubChem.
Shown are actives, neighbours in structure and some others; about 2.3% of the full set was active somewhere.
OXTR potentiate – potentiates the human oxytocin receptor response | P30559 | AID 2445 | hit rate 0.061% among 320,000 | CHO-OTR cells, Fluo-8 calcium fluorescence, potentiator mode; 0% = oxytocin EC15, 100% = EC100 | activation, % at 3 µM;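 active = activation above that plate's cutoff, the mean activation of tested compounds plus 3 SD, cut at about 6.6% in these data, passing the limit was not always enough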
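Assay system: CHO cell line stably expressing human OTR. Reagent: EC15 oxytocin agonist. Dosing: single dose, 3.0 µM nominal final compound concentration. Timing: compound 6 min at room temperature before oxytocin, 100 s read. Signal: kinetic Fluo-8 calcium fluorescence. Controls: oxytocin EC15 low and EC100 high.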
OXTR agonist – human OXTR agonism; activation, % at 3 µM; CHO-OTR cells, Fluo-8 calcium fluorescence; normalized: DMSO 0%, oxytocin 100%; AID 2435; hit rate 0.32% among 320,000; P30559;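 active = activation above the mean of all tested compounds plus 3 SD, cutoff set per screening run, cut at about 20% in these data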;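 note: peak over basal fluorescence ratio from a 100 s FLIPR kinetic read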
TAAR1 agonist – agonists of human TAAR1; CHO RD-HGA16 TAAR1, Fluo-8 calcium fluorescence; vehicle wells 0%, saturating PEA agonist 100%; activation, % at 3 µM; hit rate 0.99% among 360,000;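 active = activation above the mean activation of all test compounds in the run plus 3 SD, cut at about 38% in these data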
Target sequence (Q96RJ0 whole entry, looked up): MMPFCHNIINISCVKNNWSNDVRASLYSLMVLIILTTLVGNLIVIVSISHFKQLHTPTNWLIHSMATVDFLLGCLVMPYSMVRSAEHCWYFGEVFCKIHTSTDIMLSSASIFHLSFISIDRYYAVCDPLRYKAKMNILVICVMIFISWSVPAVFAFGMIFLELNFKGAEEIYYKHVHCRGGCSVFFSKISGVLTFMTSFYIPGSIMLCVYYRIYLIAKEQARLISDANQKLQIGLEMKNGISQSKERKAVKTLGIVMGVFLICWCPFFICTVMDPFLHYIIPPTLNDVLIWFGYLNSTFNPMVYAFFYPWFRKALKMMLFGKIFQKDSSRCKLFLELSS
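Assay system: CHO-derived RD-HGA16 cells with stable Gα16 and human TAAR1; timing: 17-24 h seeding, 75 min 37 °C dye, 30 min RT; read-out: % activation from peak over basal fluorescence ratio, DMSO-to-PEA scaled; measured by: kinetic Fluo-8 calcium fluorescence; benchmarks: low control DMSO, high control PEA (EC100); doses: 3 µM single concentration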
V1aR counter – activates human V1a receptor in oxytocin agonist counter-screen | AID 2797 | activation, % at 3 µM | hit rate 0.25% among 320,000 | CHO-V1R cells, Fluo-8 calcium fluorescence, agonist mode; 0% DMSO, 100% 3 nM vasopressin;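 active = activation above the mean activation of all tested compounds plus 3 SD, per screening run, cut at about 20% in these data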;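 note: signal is peak over basal fluorescence ratio across a 100 second FLIPR read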
Target sequence (P37288 whole entry, looked up): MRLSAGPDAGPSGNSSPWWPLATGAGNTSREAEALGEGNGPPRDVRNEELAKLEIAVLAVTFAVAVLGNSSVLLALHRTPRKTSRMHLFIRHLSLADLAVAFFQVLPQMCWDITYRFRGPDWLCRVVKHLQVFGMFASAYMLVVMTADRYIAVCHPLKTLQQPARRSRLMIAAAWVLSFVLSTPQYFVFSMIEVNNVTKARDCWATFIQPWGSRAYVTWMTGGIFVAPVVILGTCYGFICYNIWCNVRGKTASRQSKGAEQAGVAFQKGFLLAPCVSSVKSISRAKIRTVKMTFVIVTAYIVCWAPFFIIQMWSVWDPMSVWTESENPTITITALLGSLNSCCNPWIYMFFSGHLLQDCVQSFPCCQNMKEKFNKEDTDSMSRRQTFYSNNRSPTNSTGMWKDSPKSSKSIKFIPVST
TAAR1 antagonist – antagonists of human TAAR1 | AID 624466 | CHO RD-HGA16 TAAR1, Fluo-8 calcium fluorescence, antagonist | hit rate 1.5% among 360,000 | inhibition, % at 3 µM | Q96RJ0;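 active = inhibition above a per-plate cutoff, the mean inhibition of test compounds on that plate plus 3 SD, cut at about 49% in these data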
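Test system: RD-HGA16 CHO cells with stable hTAAR1 and Gα16 / Probe or stimulus: EC80 β-phenethylamine stimulus / Times: seeding 17-24 h prior, 75-min 37 °C, 30-min RT dye loading / Detection: Fluo-8 calcium-sensitive fluorescence / Read-out basis: % inhibition scaled between DMSO and EC80 PEA controls / Repeats: singlicate, one well per test compound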
TAAR1 nonsel count – counter-screen for TAAR1 antagonists: nonselective antagonists; shares compounds with TAAR1 antagonist; counterscreen cell line, calcium fluorescence, antagonist mode; inhibition, % at 3 µM; hit rate 77% among 2,400; AID 651780; in the data active = inhibition above about 22%;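 note: CHO-Ga16 host cells stimulated with ATP at an EC80 level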
TAAR1 ant conf – confirmation of human TAAR1 antagonists; shares compounds with TAAR1 antagonist; AID 651785; inhibition, % at 3 µM; TAAR1-expressing cells, fluorescence antagonist read-out; hit rate 40% among 2,400; in the data active = inhibition above about 49%;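 note: CHO-Ga16 host cells challenged with agonist PEA near its EC80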
Ga16 ag counter – nonselective Ga16 agonist in TAAR1 antagonist counter-screen; shares compounds with TAAR1 antagonist; Ga16-expressing cells, calcium fluorescence, agonist counterscreen; activation, % at 3 µM; hit rate 18% among 2,400; AID 651953; in the data active = activation above about 12%
TAAR1 ag count – counter-screen for human TAAR1 antagonists: TAAR1 agonists. shares compounds with TAAR1 antagonist. hTAAR1 cell line, fluorescence activation, agonist mode. activation, % at 3 µM. hit rate 2% among 2,400; in the data active = activation above about 37%;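 note: CHO cells stably expressing TAAR1 with calcium dye readout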
Numbers stand for hits; - = inactive; . = no result shown.

SMILES | OXTR potentiate | OXTR agonist | TAAR1 agonist | V1aR counter | TAAR1 antagonist | TAAR1 nonsel count | TAAR1 ant conf | Ga16 ag counter | TAAR1 ag count
COc1ccccc1NS(=O)(=O)c1cc([N+](=O)[O-])ccc1N/N=C/c1c(C)[nH]c2ccccc12 | - | - | - | - | 58 | 47 | - | 16 | -
CCc1nc(SCC(=O)N2CCN(c3ccccc3)CC2)c2oc3ccccc3c2n1 | - | - | - | - | 53.3 | 27.2 | - | - | -
Cc1cc(C)c2nc(NNC(=O)c3cc(-c4cccs4)nc4ccccc34)sc2c1 | - | - | - | - | 56 | 35 | 50 | - | -
O=C(Nc1ccnn1C1CCN(Cc2ccn[nH]2)CC1)c1ccccc1 | - | - | - | - | - | . | . | . | .
O=C1CC(c2ccc(OCCCCCOc3ccc(C4CC(=O)NC4=O)cc3)cc2)C(=O)N1 (stereo not given) | - | - | - | - | 64 | 40 | 53 | 14 | -
COc1ccc(/C=N/Nc2ccc([N+](=O)[O-])cc2)cc1Cn1cc([N+](=O)[O-])cn1 | - | - | - | - | 55 | 26 | - | - | -
O=C(Cc1ccccc1)NNC(=O)Nc1cccc(Cl)c1 | - | - | - | - | - | . | . | . | .
COc1cc(/C=C/c2nc(N)nc(-c3ccccc3O)n2)cc(OC)c1OC | - | - | - | - | - | . | . | . | .
CC(=O)c1ccc(N2CCN(C(=O)c3cc4c(-c5ccccc5F)nn(C)c4s3)CC2)cc1 | - | - | - | - | 55 | 26 | - | - | -
O=C(Cc1c[nH]c2ccccc12)Nc1ccc(Nc2cccnc2)c(-c2ccc(-c3ccccc3)cc2F)c1 | . | . | - | . | 58 | 33 | - | - | -
COc1cc(C(C)=O)ccc1OCC(=O)Nc1ccccc1N1CCCCC1 | - | - | - | - | 54.9 | - | - | - | -
Cc1ccc(Cl)cc1-c1cc(C(=O)NCc2ccc(C(F)(F)F)cc2)[nH]n1 | . | . | - | . | 76.7 | 42.4 | 65.8 | 32.5 | 58.0
CC(=O)N/C(=C\c1ccc(Br)s1)C(=O)O | - | - | . | - | . | . | . | . | .
CCCc1c(C(=O)N/N=C/c2ccc(C)o2)nnn1-c1nonc1N | . | . | - | . | - | . | . | . | .
CC(=O)Oc1ccc(/C=C2/SC(=S)N(Cc3ccccc3)C2=O)cc1 | - | - | - | - | - | . | . | . | .
CN(C(=O)COC(=O)/C=C/c1ccc(S(=O)(=O)N2CCc3ccccc32)cc1)C1CCS(=O)(=O)C1 (stereo not given) | - | - | - | - | 101 | - | - | - | -
CCc1ccc2nc(NC(=O)CN3C(=O)NC4(CCCC4)C3=O)sc2c1 | - | - | - | - | - | . | . | . | .
O=C(NCC(=O)N1CCOCC1)OCc1ccccc1 | - | - | - | - | - | . | . | . | .
Cc1ccc(Oc2nsnc2N2CCOCC2)cc1 | - | - | - | - | - | . | . | . | .
CNC(=O)c1ccccc1NC(=O)c1cccc(S(=O)(=O)N2CCC(C)CC2)c1 | - | - | - | - | - | . | . | . | .
c1ccc(-c2noc(-c3ccc4c(c3)OCO4)n2)nc1 | - | - | - | - | - | . | . | . | .
COc1ccc(CN(C)C(=O)C(Cc2ccccc2)NC(=O)c2ccccc2)c(OC)c1 (stereo not given) | - | - | - | - | 67.2 | 29.8 | 49.6 | - | -
Fc1ccc(CNC(=S)NCc2ccccc2)cc1 | - | - | - | - | - | . | . | . | .
C=C(C)C(O)CC/C(C)=C/Cc1c(O)ccc(C(=O)/C=C/c2ccc(O)cc2)c1O (stereo not given) | - | - | - | - | 69.6 | 28.5 | - | - | -
CC(=O)c1cccc(OCC(=O)Nc2ccccc2N2CCOCC2)c1 | - | - | - | - | 51.4 | - | - | - | -
SMILES | OXTR potentiate | OXTR agonist | TAAR1 agonist | V1aR counter | TAAR1 antagonist | TAAR1 nonsel count | TAAR1 ant conf | Ga16 ag counter | TAAR1 ag count
Cc1ccc(OCC(=O)Nc2ccc(N3CCN(C(=O)c4ccco4)CC3)cc2)cc1C | - | - | - | - | - | . | . | . | .
CC(C)(C)N(Cc1ccccc1)C(=O)COC(=O)c1ccccc1SCC(=O)N1CCCC1 | - | - | - | - | 61 | - | - | - | -
Cc1cc(/C=C(\C#N)C(=O)NCc2cccs2)c(C)n1-c1ccccc1F | - | - | - | - | 69 | - | 61 | - | -
COc1cccc(Nc2nc(C(N)C(C)C)cs2)n1 (stereo not given) | . | . | - | . | - | . | . | . | .
CC(C)n1c(SCC(=O)Nc2ccccc2N2CCOCC2)nc2c1c(=O)n(C)c(=O)n2C | - | - | - | - | - | . | . | . | .
COc1ccc2c(COC(=O)CNS(=O)(=O)c3ccccc3)cc(=O)oc2c1 | - | - | - | - | - | . | . | . | .
CC(C)(C)OC(=O)C[C@@H]1C/C=C\C[C@@H](CC(=O)N[C@@H](CO)Cc2ccccc2)C(=O)NC[C@@H](c2ccccc2)OC1=O | - | - | - | - | 66.6 | 27.9 | - | - | -
Cc1ccc(NC(=O)Cc2nnc(SCC(=O)Nc3ccccc3)n2C)cc1 | - | - | - | - | - | . | . | . | .
CCOC(=O)c1cc(-c2nnc(SCC(=O)Nc3ccc(F)cc3)o2)c(C)nc1C | - | - | - | - | 54 | - | - | - | -
O=C(CCS(=O)(=O)c1ccc(Cl)cc1)NCCN1C(=O)S/C(=C\c2ccccc2F)C1=O | - | - | - | - | 70.7 | 38.4 | - | - | -
CC(=O)Nc1cccc(NC(=O)c2cccc(-c3ccc(O)cc3)c2)c1 | - | - | - | - | - | . | . | . | .
O=C(N/N=C/C(Br)=C\c1ccccc1)c1ccco1 | - | - | - | - | - | . | . | . | .
Cc1nc2c(OCc3ccc(F)cc3)cccn2c1N(C)C(=O)CCC1CCCC1 | . | . | - | . | - | . | . | . | .
CCOC(=O)c1ccc(NC(=O)C2CCCN(S(=O)(=O)c3ccc(F)cc3)C2)cc1 (stereo not given) | - | - | - | - | 67.0 | 39.5 | 62.4 | 12.7 | -
CC(=O)Oc1ccc(C(=O)Nc2cccnc2)cc1 | - | - | - | - | - | . | . | . | .
CC(c1nc2ccccc2c(=O)[nH]1)N1CCN(C)CC1 (stereo not given) | - | - | - | - | - | . | . | . | .
O=C1NC[C@@H](c2ccccc2)OC(=O)[C@H](Cc2ccc(F)cc2)C/C=C\C[C@H]1CC(=O)N(CCO)Cc1ccccc1 | - | - | - | - | 68.2 | 30.4 | - | - | -
O=C(Nc1ccc(-c2csc(Nc3ccccc3)n2)cc1)c1ccccc1 | - | - | - | - | 73.9 | 26.2 | 53.0 | - | -
COc1ccc2sc(-c3ccc(S(C)(=O)=O)cc3)c(C#CCO)c2c1 | - | - | - | - | - | . | . | . | .
